Results taken from ChEMBL document CHEMBL1140873, “Interaction between double helix DNA fragments and a new topopyrone acting as human topoisomerase I poison” (Bioorg Med Chem, 2009).
Calls of active or inactive are those of the source. No cut-off for these calls is given here.

Experiments:
[1] = Binding affinity to oligonucleotide d(CGTACG)2 at [drug]/[DNA] ratio of 1 by NMR spectroscopy
Summary of the method: (§1)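 1H NMR titration at 600 MHz. A drug stock (23.4 mM) was added in increasing amounts to oligonucleotide up to R = [2]/[DNA] = 4.0. An inverse titration added DNA to 0.2 mM drug. Conditions were D2O, 10 mM phosphate, 0.1 M NaCl, pH 6.7, 25 °C. Shifts were referenced to external DSS.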

[2] = Binding affinity to oligonucleotide d(ATGCGCAT)2 by UV-visible spectroscopy
Summary of the method: (§2)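 Apparent DNA–drug binding constants measured by UV titration at 25 °C, read at λmax 376 nm. A 5.0 x 10^-? M aqueous drug stock was added in increasing amounts to a 1.0 x 10^-5 M oligonucleotide solution.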

[3] = Binding affinity to oligonucleotide d(CGTACG)2 at [drug]/[DNA] ratio of 2 by NOESY experiment
Summary of the method: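 Phase-sensitive NOESY (TPPI) run at 25 °C in D2O and 15 °C in H2O/D2O 90:10. Sample was complex at R = 2 in 10 mM phosphate pH 6.7 with 100 mM NaCl. Mixing time 300 ms, 2K x 512 FIDs, 1.5 s recycle delay, 80 scans. Ligand–DNA NOEs were treated as transferred NOEs.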

[4] = Binding affinity to oligonucleotide d(CGTACG)2 by UV-visible spectroscopy; summary of the method: as §2
[5] = Binding affinity to oligonucleotide d(CGTACG)2 assessed as intercalation by single diffusion coefficient experiment
Summary of the method: (§3)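 DOSY at 25 °C on the complex in D2O, 0.1 M NaCl, 10 mM phosphate, pH 6.7, with drug at 5.4 mM. Gradient pulse 1.5 ms, 64 increments. Molecular mass was read from a calibration curve of diffusion standards from glucose up to trypsin (Mr 180–23,500).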

[6] = Binding affinity to oligonucleotide d(CGTACG)2 by single diffusion coefficient experiment; summary of the method: as §3
[7] = Binding affinity to oligonucleotide d(CGTATACG)2 by UV-visible spectroscopy; summary of the method: as §2
[8] = Binding affinity to oligonucleotide d(CGTACG)2 at [drug]/[DNA] ratio of 4 by NMR spectroscopy; summary of the method: as §1
[9] = Binding affinity to oligonucleotide d(CGTACG)2 at [drug]/[DNA] ratio of 4 by NMR DOSY experiment; summary of the method: as §3
[10] = Binding affinity to oligonucleotide d(CGTACG)2 at [drug]/[DNA] ratio of 3 by NMR DOSY experiment; summary of the method: as §3

Activity [1]: Active | K [2]: 6 ×10³ /M | K [4]: 4 ×10³ /M | Activity [5]: Active | Activity [6]: Active | K [7]: 1 ×10³ /M | Activity [8]: Active | Activity [9]: Active | Activity [10]: Active
SMILES: Cc1cc(=O)c2ccc3c(c2o1)C(=O)c1c(OCCN(C)C)cccc1C3=O
Activity [3]: Active
